# From PubChem BioAssay
# KCC2 mod – modulates chloride dependent transport by human KCC2. KCC2 cells, thallium flux FluoZin-2 fluorescence. B-score of Tl+ flux slope (higher = more flux/activation; lower = inhibition) at 10 µM. 190,000 compounds, 2.2% hits. AID 1456;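 active means thallium flux slope and its plate-corrected score both differing from the plate sample mean at a set confidence after two filtering rounds, in either direction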;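 further: slope of fluorescence scaled to starting intensity during 10 to 20 s after thallium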
# ROMK primary – human ROMK K+ channel modulation, primary screen; 130,000 compounds, 2% hits; B-score at 10 µM; Tet-inducible ROMK, thallium flux fluorescence; actives lie on both sides; P48048; AID 1918;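 active means signal ratio slope over the read window, or its plate-corrected B-score, at least 3 SD from the plate mean, either direction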;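 further: B-score of the F/F0 ratio slope over 7 to 12 s after thallium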
# Target sequence (P48048 whole entry, looked up): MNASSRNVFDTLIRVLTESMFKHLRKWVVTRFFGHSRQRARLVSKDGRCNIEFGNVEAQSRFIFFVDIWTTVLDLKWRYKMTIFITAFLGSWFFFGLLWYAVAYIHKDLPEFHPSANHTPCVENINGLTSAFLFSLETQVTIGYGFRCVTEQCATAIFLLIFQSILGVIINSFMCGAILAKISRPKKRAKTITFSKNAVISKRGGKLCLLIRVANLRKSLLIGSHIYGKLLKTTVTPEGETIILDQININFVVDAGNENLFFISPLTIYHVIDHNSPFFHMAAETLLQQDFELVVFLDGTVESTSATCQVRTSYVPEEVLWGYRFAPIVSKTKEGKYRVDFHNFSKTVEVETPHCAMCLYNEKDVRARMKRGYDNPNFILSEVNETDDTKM
# DTT redox prof – compounds producing H2O2 with reducing agent – biochemical, NIH compound library profiling, artefact control for MLSCN library redox annotation, primary screen; 200,000 compounds, 0.03% hits; AID 878; DTT-dependent redox cycling H2O2, phenol red/HRP absorbance; 100% = 100 µM peroxide control, 0% = buffer; activation, % at 10 µM;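 active means activation of at least 50% relative to the plate's high and low controls in the primary single-dose screen; inactive means activation below 50%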;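 further: compound incubated with DTT at 0.8 mM final as the reducing agent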
# MT stabilizer – microtubule stabilizers in HeLa cells. HeLa tubulin immunostaining HCS, 24 h; share of cells brighter than vehicle mean+2SD. % tubulin-high responders, % at 10 µM. 200,000 compounds, 0.83% hits;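 active means plate Z-score above 3 for both tubulin-high and condensed-nucleus cell shares, with cell loss under 80%, at 10 µM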;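 further: anti alpha tubulin signal scored within the nucleus-defined area of each cell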
# b-catenin transl – alters nuclear translocation of beta-catenin in HeLa cells; immunofluorescence imaging; nuclear translocation activity, % at 5 µM; 190,000 compounds, 0.3% hits;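 active means nuclear translocation activity above 50% at 5 µM, with a well cell count of 50 or more; inconclusive means wells under 50 cells across six images, flagged as toxic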;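 further: per-cell ratio of nuclear to cytoplasmic median beta-catenin stain intensity; plate controls were DMSO negative control for no effect and GSK-3 inhibitor IX positive control for full effect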
#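 System: HeLa cells, endogenous beta-catenin; compound dosing: 5 µM primary single dose, 0.1% DMSO, 0.02–20 µM confirmation series; incubation: 24 h compound exposure at 37°C, 5% CO2; signal: beta-catenin immunofluorescence imaging with DAPI; evaluation: % activation, nuclear-to-cytoplasmic median beta-catenin signal ratio per cell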
# KCC2 secondary – KCC2 (human) modulation, secondary assay. normalised thallium flux (F/F0 slope) at 10 µM. shares compounds with KCC2 mod. HEK293-KCC2, thallium flux, FluoZin2 fluorescence; active compounds read high. 3,700 compounds, 15% hits;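 active means thallium flux slope above the same plate's solvent-only control mean plus 3 SD; inconclusive means the two replicate wells disagree; inactive means no significant difference from solvent-only control wells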
# KCC2 bumet counter – thallium flux despite bumetanide block in KCC2 cells, secondary assay 3; shares compounds with KCC2 mod; HEK293-KCC2 + bumetanide/ouabain, thallium flux FluoZin2; active compounds read high; normalized thallium flux at 10 µM; 3,700 compounds, 49% hits; AID 1714;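 active means thallium entry rate above the same plate's blocked-transporter control wells by more than 3 SD; inconclusive means the two repeat wells disagree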;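 further: raw slope of fluorescence over initial fluorescence between 10 and 20 s after thallium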
# KCC2 secondary2 – KCC2 (human) modulation, second secondary assay | shares compounds with KCC2 mod | HEK293-KCC2, thallium flux FluoZin2 fluorescence; actives lie on both sides; F/F0 rise rate, 10–20 s post-thallium | normalized thallium flux at 10 µM | 3,700 compounds, 23% hits | AID 1715;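 active means thallium flux slope more than 3 SD above or below the plate's solvent-only control mean, mostly below; inconclusive means the two repeat wells disagreed; inactive means no significant shift from solvent-only controls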;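 further: raw slope with 0.1% DMSO as baseline and bumetanide as block control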
# HEK counter1 – counter-screen for KCC2 modulators: effect in parental HEK293 cells; AID 1716; shares compounds with KCC2 mod; thallium flux rate (normalised fluorescence) at 10 µM; 3,700 compounds, 46% hits; thallium flux FluoZin2, ouabain; baseline-ratio fluorescence slope, 10–20 s after thallium;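 active means thallium flux rate significantly above the same plate's solvent-only control wells, beyond their mean plus 3 SD; inconclusive means the two replicate wells gave conflicting results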
# KCC2 retest ouab – confirmation of human KCC2 modulators with ouabain. shares compounds with KCC2 mod. HEK293-KCC2, thallium flux FluoZin2 fluorescence; bidirectional: low = inhibitor, high = activator. raw Tl+ flux slope (below DMSO = inhibition, above = activation) at 10 µM. 3,700 compounds, 48% hits. AID 1717;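 active means thallium flux slope beyond 3 SD from same-plate DMSO control mean in most replicates, usually higher, sometimes lower; inconclusive means repeat tests gave conflicting results; inactive means no significant difference from controls in most replicates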;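 further: slope of initial-normalized fluorescence between seconds 10 and 20 after thallium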
# HEK counter2 – counter-screen for KCC2 modulators: effect in parental HEK293 cells | AID 1718 | thallium flux slope at 10 µM | 3,700 compounds, 33% hits | thallium flux FluoZin-2 fluorescence slope | shares compounds with KCC2 mod;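 active means thallium flux slope above the same plate's solvent-control mean plus 3 SD in both duplicate wells; inconclusive means duplicate wells that disagreed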;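 further: run without ouabain in cells lacking the KCC2 cotransporter; slope of fluorescence scaled to its starting value between 10 and 20 s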
# * hit, by the source's call; ? = inconclusive; nt = not tested or not shown. A selection: hits, their analogues and other compounds. The true share with any hit is near 3.7%.
SMILES,KCC2 mod,ROMK primary,DTT redox prof,MT stabilizer,b-catenin transl,KCC2 secondary,KCC2 bumet counter,KCC2 secondary2,HEK counter1,KCC2 retest ouab,HEK counter2
O=c1n(Cc2ccccc2Cl)nc2n1-c1ccccc1SC2,-3.4,nt,nt,nt,1,nt,nt,nt,nt,nt,nt
COc1ccccc1/C=C(\NC(=O)c1ccc(OC)c(OC)c1)C(=O)Nc1cc([N+](=O)[O-])ccc1C,5.2*,0.011,0,2,0,0.015,0.0045,0.028,0.0068,0.017,0.0095
CS(=O)(=O)N(CC(=O)N/N=C/c1cc2c(cc1Br)OCO2)c1ccccc1Br,5.1*,0.34,-7,2,0,0.0075,0.0046,0.03,0.0077,0.019,0.011
COc1ccc2c(C)cc(=S)[nH]c2c1,8*,0.6,1,2,1,0.017,0.015*,0.03,0.013*,0.019,0.014*
COc1cccc(-c2cc(C(=O)N3CCc4ccccc4C3)no2)c1,3.4*,nt,1,4,-1,0.0086,0.0058,0.029,0.007,0.02,0.0094
CC(C)(C)C1CCC(=NNC(=O)c2cc3c(s2)CCCC3)CC1 (stereo not drawn),-0.46,1,1,3,1,nt,nt,nt,nt,nt,nt
c1ccc(CC2CCN(c3nnnn3-c3ccccc3)CC2)cc1,nt,-0.38,0,2,0,0.0067,0.0057,0.028,?,0.016*,0.009
COc1ccc(C(=O)NC(=S)N2CCN(c3ccc([N+](=O)[O-])cc3)CC2)cc1,4.1*,nt,0,3,-3,0.0063,0.012*,0.032,0.0096*,0.029*,0.011*
CC(C)CCn1c(COc2ccccc2)n[nH]c1=S,6.2*,-0.76,0,2,-3,0.0096,0.03*,0.029,0.014*,0.026,0.011*
CC(=O)Nc1ccc(NC(=O)CN(C)CC(=O)Nc2ccccc2Br)cc1,-1.4,0.95,0,1,-1,nt,nt,nt,nt,nt,nt
Cc1csc(NC(=O)CSc2nnc(-c3cccs3)n2C)n1,-3*,-0.058,1,4,-1,0.0078,0.0064,0.032,0.0068,0.02,0.011
Cc1cccc(N2CCN(C(=O)CCCn3c(=S)[nH]c4cc5c(cc4c3=O)OCO5)CC2)c1C,nt,1.7,0,3,-2,0.0075,0.012*,0.03,?,?,?
Cc1ccc(-c2ccc(CCC(=O)O)n2NC(N)=S)cc1,0.53,nt,0,2,-2,nt,nt,nt,nt,nt,nt
CC(=O)c1cc(NC(=O)c2ccc(Cl)cc2)c(=O)oc1/C=C/N(C)C,-3*,nt,11,2,-3,?,-0.0026*,0.021*,0.0027*,0.008*,0.0048*
Cc1ccc(NCC(=O)N=Nc2c(O)[nH]c3ccc([N+](=O)[O-])cc23)cc1,nt,nt,nt,nt,-2,nt,nt,nt,nt,nt,nt
CCn1nnnc1SCC(=O)Nc1nc(-c2cccs2)cs1,-4.1*,nt,2,4,7,0.0088,0.0063,?,0.0067,0.014*,0.01
O=C(Cc1csc(-c2ccccc2)n1)NCc1cccs1,-4.6*,-2.2,0,3,-3,0.0054,0.0054,?,?,0.013*,0.009
Cc1ccccc1OCC(=O)N=Nc1c(O)n(C)c2ccccc12,28*,nt,nt,nt,0,?,0.029*,0.035,0.029*,0.031*,0.022*
Cc1ccc2c(c1)-c1[nH]c(=S)ncc1CS2,5.1,0.4,0,2,0,nt,nt,nt,nt,nt,nt
O=c1c2cc3c(cc2[nH]c(=S)n1C1CCN(Cc2ccccc2)CC1)OCO3,18*,0.96,0,2,nt,0.011*,0.061*,0.033,0.017*,0.044*,0.011*
Cc1cc(Cl)ccc1OCCCC(=O)NCCN1C(=O)S/C(=C\c2cccnc2)C1=O,-0.62,nt,0,2,1,nt,nt,nt,nt,nt,nt
CCC(C(=O)Nc1ccsc1C(=O)OC)c1ccccc1 (stereo not drawn),-3.2*,0.36,0,3,1,0.009,0.0056,0.035,?,?,0.011
CC(C)c1nc(N2CCN(C(=O)c3ccccc3)CC2)c(C#N)c2c1COC(C)(C)C2,0.14,nt,2,2,nt,nt,nt,nt,nt,nt,nt
CC(C)COc1nc2ccccc2nc1C(C#N)C(=O)NC1CCCCC1 (stereo not drawn),nt,-0.91,0,1,nt,0.0093,0.0058,0.03,0.0073,0.018,0.012
Brc1ccccc1-c1nnc2sc(Cc3ccccc3)nn12,-4.1*,nt,-3,3,-1,0.0069,0.0047,?,?,0.013*,0.0095
SMILES,KCC2 mod,ROMK primary,DTT redox prof,MT stabilizer,b-catenin transl,KCC2 secondary,KCC2 bumet counter,KCC2 secondary2,HEK counter1,KCC2 retest ouab,HEK counter2
O=C(COc1ccc2ccccc2c1)N/N=C/c1ccccn1,-3.8*,-1,-1,3,2,0.0048,0.0051,0.025*,0.007,?,0.01
Cc1sc2nc(C3CC3)nc(SCC(=O)N3CCCc4ccccc43)c2c1C,8.5*,-0.059,-1,5,0,0.011,0.019*,0.032,0.013*,?,0.012*
c1ccc(CN2CCC3(CC2)Nc2ccccc2S3)cc1,-0.37,nt,nt,nt,-1,nt,nt,nt,nt,nt,nt
N#C/C(=C\Nc1ccccc1O)c1nc2ccccc2o1,0.026,-0.21,-1,3,8,nt,nt,nt,nt,nt,nt
CCCCc1ccc(NC(=S)Nc2ccc(Cl)c(S(=O)(=O)N(C)C)c2)cc1,0.29,-0.34,0,3,2,nt,nt,nt,nt,nt,nt
CN(CCC#N)CC(=O)Nc1ccc(S(N)(=O)=O)cc1,0.37,0.011,0,5,-5,nt,nt,nt,nt,nt,nt
COc1cc(NC(=O)c2cc(-c3cccc(O)c3)on2)cc(OC)c1OC,-0.11,nt,0,5,3,nt,nt,nt,nt,nt,nt
O=C(O)c1ccccc1-c1nc2ccccc2c(=O)n1O,0.0052,0.96,-1,2,0,nt,nt,nt,nt,nt,nt
Oc1c(Cl)cc(Cl)cc1/C=N/Nc1ncc(Br)cn1,0.13,0.094,1,2,-1,nt,nt,nt,nt,nt,nt
CCc1ccc(OCC(=O)NNC(=O)CSc2ncnc3sc(C)c(C)c23)cc1,4.5*,1.2,-5,5,0,?,0.015*,0.029,0.01*,?,0.0098
CN(Cc1ccccc1)C(=O)COC(=O)c1ccc(Cl)c(N)c1,-3.9*,nt,2,7,-2,0.0073,0.0057,0.037,0.004,0.016*,0.01
